Sampled rows, rich in hits. Any-hit rate of the full collection: about 3.1%.
CTSL1 counter = blocks F. hepatica cathepsin L1 in PFM18AAP counter-screen | AID 1906 | inhibition, % at 5.96 µM | recombinant F. hepatica cathepsin L1, Z-Leu-Arg-MCA fluorescence | 300,000 tested, 0.49% active;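 active = inhibition above the mean of all tested compounds plus 3 SD, set per screening campaign, cut at about 17% in these data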;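 also: 0% = plate median of test compound wells and 100% = 1 µM Z-Phe-Ala-diazomethylketone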
PP5 inh = PP5 (human) phosphatase inhibition. inhibition, % at 6.7 µM. 320,000 tested, 0.18% active. purified PP5c, OMFP substrate fluorescence. AID 1987;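 active = inhibition above the campaign's mean inhibition across all tested compounds plus 3 SD, cut at about 9.5% in these data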;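 also: 0% = DMSO only and 100% = 100 µM cantharidin control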
Target sequence (P53041 whole entry, looked up): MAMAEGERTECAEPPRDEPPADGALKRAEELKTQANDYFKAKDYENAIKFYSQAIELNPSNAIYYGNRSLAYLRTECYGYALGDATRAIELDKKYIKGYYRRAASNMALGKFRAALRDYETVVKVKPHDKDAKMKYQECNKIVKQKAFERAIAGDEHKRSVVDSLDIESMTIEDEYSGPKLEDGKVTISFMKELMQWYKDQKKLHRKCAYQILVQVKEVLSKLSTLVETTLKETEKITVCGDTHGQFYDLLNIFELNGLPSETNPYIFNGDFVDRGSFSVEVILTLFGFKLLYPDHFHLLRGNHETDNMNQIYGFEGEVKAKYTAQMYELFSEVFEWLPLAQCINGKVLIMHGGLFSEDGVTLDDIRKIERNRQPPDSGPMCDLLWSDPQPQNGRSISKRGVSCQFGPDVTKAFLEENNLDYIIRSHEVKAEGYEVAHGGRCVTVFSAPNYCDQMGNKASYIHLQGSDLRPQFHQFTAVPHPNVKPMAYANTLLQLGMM
PP1 counter = counter-screen for PP5 inhibitors: inhibitors of human PP1-alpha; purified PP1alpha, OMFP fluorescence; AID 2235; inhibition, % at 6.7 µM; 320,000 tested, 0.9% active;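 active = inhibition above the mean inhibition of all tested compounds plus 3 SD, computed separately for each screening campaign, cut at about 15% in these data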
core dimer inh = blocks dimerization of HCV core protein. TR-FRET GST/Flag-core106 dimerization, 1536-well. inhibition, % at 5 µM. 300,000 tested, 0.33% active. AID 1899;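 active = inhibition above the mean of all tested compounds plus 3 SD, set per screening campaign, cut at about 45% in these data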
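System: GST-tagged and Flag-tagged HCV core protein residues 1-106 / Input: core106 proteins, GST 13.5 nM and Flag 17 nM / Buffer or medium: KF-containing HEPES buffer, pH 7.45, DTT, CHAPS, BSA / Probe or stimulus: Eu-anti-GST and XL665-anti-Flag labelled anti-tag antibodies / Schedule: 4 h, 22.5 °C incubation / Technique: TR-FRET 671 and 617 nm emission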
NadD inh = inhibitors of Staphylococcus aureus NadD; purified NadD enzyme, colorimetric absorbance read-out; inhibition, % at 20 µM; 360,000 tested, 0.78% active; in the data active = inhibition above about 26%
Myeloid diff 2 = promotes myeloid progenitor differentiation; ER-HoxA9 myeloid progenitors, lysozyme-GFP differentiation, flow cytometry; 360,000 tested, 1% active; calls only at 10 µM;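 active = normalized GFP-positive differentiation at or above the plate's own cutoff, the solvent-only control mean plus 3 SD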;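 also: cells exposed to compound for four days before flow analysis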
Myeloid diff = compounds promoting myeloid differentiation; 2,300 tested, 2% active; calls only; shares compounds with Myeloid diff 2; ER-HoxA9 myeloid progenitors, GFP/Mac1 double-positive flow; AID 651706;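 active = share of green or green-and-red cells above 9 and 9% in run 1 or 4 and 3% in run 2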
GFP autofluor = flagged as fluorescent in myeloid differentiation counter-screen; shares compounds with Myeloid diff 2; ER-HoxA9 myeloid progenitors, no estrogen, GFP autofluorescence flow cytometry; vehicle wells 0%, positive control 100%; AID 651707; fluorescence response, % (test concentration not listed); 2,300 tested, 7.4% active;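 active = over 5% cells positive for green fluorescent reporter, or over 2% positive for both it and APC stain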;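 also: range taken on the double positive population between DMSO and positive control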
An asterisk follows results filed as active; i = inactive; x = no result given; + = active, no number.

SMILES	CTSL1 counter	PP5 inh	PP1 counter	core dimer inh	NadD inh	Myeloid diff 2	Myeloid diff	GFP autofluor
CC(C)N(CC#CCC(O)(c1ccccc1)c1ccccc1)C(C)C	-3	2	2	-9	-4	i	i	0
NC(=S)Nc1cccc2cc3ccccc3cc12	2	0	6	-22	8	+	i	14*
Cc1ccc(CN2CCC(Oc3ccc(C(=O)NCc4ccccn4)cc3)CC2)o1	1	2	0	-4	-1	i	x	x
Cc1cccnc1NC(=O)c1ccc(S(=O)(=O)N2CCCC2)cc1	x	x	x	x	-6	i	x	x
Cc1cc(C)cc(OCc2nc(-c3cccnc3)no2)c1	-1	1	3	-2	-3	+	i	0
CCc1ccc(/C=C/c2c([N+](=O)[O-])c(=O)n(C)c(=O)n2C)cc1	4	3	-6	3	-4	i	i	1
COc1ccccc1CNC(=O)CSc1ccsc1[N+](=O)[O-]	5	1	-2	22	3	i	i	1
Cc1cc(NC(=O)C(C)Sc2nnc(NCc3ccco3)s2)no1 (stereo not drawn)	x	-1	-3	x	0	+	i	0
COc1cc(/C=C/C(=O)c2ccc3c(c2)OCO3)cc(Cl)c1O	1	-6	-7	16	9	i	x	x
CCOc1ccc(NC(=O)CN2CCc3ccccc3C2)cc1	0	3	-1	-2	-2	i	x	x
CC1CCC(NC(=O)COC(=O)c2n[nH]c(=O)c3ccccc23)CC1 (stereo not drawn)	-7	2	-2	1	2	i	x	x
COc1ccc2c(c1)-c1ccccc1S(=O)(=O)N2C(C)=O	-9	2	0	-14	3	i	i	0
O=C(Nc1ccnn1C1CCN(Cc2ccc3nonc3c2)CC1)c1cccc(F)c1	-3	0	-2	0	3	i	x	x
O=c1c(=Nc2ccccc2O)c(=O)c2ccccc12	33*	9	-1	-23	6	+	i	0
O=c1[nH]c(CN2CCN(c3ccccc3)CC2)nc2scc(-c3ccccc3)c12	0	1	5	6	7	+	i	0
CC(=O)Oc1[nH]c(=O)c2cccc3c2c1CCC3	x	x	x	x	-2	i	x	x
COc1ccc(-n2c(Cc3cccn3C)nnc2SCC(=O)Nc2nc(C)cs2)cc1	-4	2	-4	6	5	i	i	0
O=Cc1c(-c2ccccc2)cc2oc3ccccc3cc1-2	-4	0	-3	4	-1	i	i	66*
CCCCNc1c(-c2cc3ccccc3o2)nc2nc(C)cc(C)n12	x	x	x	x	10	+	i	1
Cc1nc(N2CCN(C)CC2)c2cc(-c3ccccc3)sc2n1	-2	0	-2	4	-2	i	x	x
COc1ccc(S(=O)(=O)N(c2onc(C)c2Cl)S(=O)(=O)c2ccc(OC)cc2)cc1	0	2	1	-3	-4	i	i	0
CCC(C)[C@H](NC(=O)[C@@H]1Cc2c([nH]c3ccccc23)C2c3ccccc3C(=O)N21)C(=O)NCC1CCCO1 (stereo partly drawn)	2	4	-3	-2	10	+	i	0
CC(=O)c1c(N2CCOCC2)[nH]c(-c2ccccc2)nc1=S	4	0	-3	-5	0	+	+	0
NC1=NC[C@@H](Cc2ccc(O)cc2)N1CCc1cc(C(F)(F)F)cc(C(F)(F)F)c1	7	1	3	-13	-1	i	x	x
COc1cc(CNc2ccc(N3CCN(C(C)=O)CC3)cc2)ccc1OCc1ccc(F)cc1	5	3	-1	-6	-3	i	i	0
SMILES	CTSL1 counter	PP5 inh	PP1 counter	core dimer inh	NadD inh	Myeloid diff 2	Myeloid diff	GFP autofluor
Cc1ccc2nc(/C(C#N)=C\c3cc(O)ccc3[N+](=O)[O-])[nH]c2c1	0	-2	-1	-1	1	i	x	x
O=c1cc(CSc2ccc(Cl)cc2)nc(-c2ccccc2)[nH]1	1	1	4	7	-5	i	x	x
CN=Cc1nc(-c2ccccc2)oc1O	7	0	-2	-1	-1	i	x	x
COC(=O)c1ccccc1NC(=O)Oc1ccc(F)cc1	-2	2	-1	-5	-8	i	i	0
Clc1ccc(C2Nc3cccc4cccc(c34)N2)cc1Cl	-2	1	1	8	21	i	x	x
CC(=O)c1c(O)cc(=O)n(-c2ccccc2)c1-c1ccc(C)cc1	3	1	-3	2	-2	i	i	0
N#Cc1c(N)n(-c2ccccc2N)c2nc3ccccc3nc12	13	3	-3	-1	-3	i	x	x
COc1ccc(C[C@@H]2CN3C(=NC[C@@H]3C)N2CCNC(=O)c2ccc(C)c(Br)c2)cc1	3	-1	0	0	-1	+	i	0
O=C(O)CCCCCN1C(=O)/C(=C\c2ccncc2)SC1=S	-3	3	0	-4	2	+	i	0
O=C(Nc1ccc(S(=O)(=O)N2CCCCC2)cc1)C1CCCN(C(=O)c2ccc(Cl)cc2)C1 (stereo not drawn)	1	3	1	0	5	i	i	2
CC1CCCN(CCCNC(=O)C2CC(=O)N(CCc3ccccc3)C2)C1 (stereo not drawn)	-2	3	1	-11	-3	i	x	x
O=C(CNC(=O)c1ccc(Cl)cc1Cl)OC1CCCCC1=O (stereo not drawn)	x	x	x	x	-3	i	x	x
O=C(CNC(=O)c1cccs1)Nc1cccc(S(=O)(=O)N2CCOCC2)c1	x	x	x	x	-8	i	x	x
CC(=O)OCCCCON1C(=O)c2ccccc2C1=O	-4	-3	-1	-8	4	x	i	0
COc1ccc(N2CCN(C(=O)c3ccc(S(=O)(=O)N4CCCC4)cc3)CC2)cc1	-2	-1	-5	7	-1	i	x	x
COc1cccc(NC(=S)N(CCc2c(C)[nH]c3ccc(C)cc23)Cc2cccs2)c1	-4	5	-1	5	4	i	x	x
Cc1ccc(CNc2nc(NCC3CC3)nc3ccsc23)c(C)c1	x	x	x	x	5	+	i	0
N#Cc1ccc(NC(=O)Cn2cnc(S(=O)(=O)N3CCCCC3)c2)cc1	-1	1	-4	-9	-5	i	x	x

Compound activity deposited in PubChem BioAssay by several laboratories.
